In ChEMBL document CHEMBL5303300, “EUbOPEN Chemogenomics Library - Multiplex” (2023):
Where “and” joins values, the source holds several entries; their conditions need not be identical. Equal values may be shown once.

Tests used:
Fibroblast = assay: Multiplex assay against human fibroblast; assay type: toxicity, cell-based; settings: number of replicates 2
Procedure, shortened: (§1)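 Imaging took place on a CQ1 microscope at 37°C and 5% CO2 once compound had been added to live cells stained at seeding with Hoechst33342, BioTracker Green Microtubule Cytoskeleton Dye, MitoTracker Red and Annexin V Alexa Fluor 680. CellPathfinder machine-learning gating classed cells as Hoechst high-intensity objects or normal cells, classed normal cells as having healthy, pyknosed or fragmented nuclei, and classed pyknosed cells as mitotic or apoptotic. Tubulin, mitochondrial-mass and membrane-permeability phenotypes are per cents of the healthy-nucleus cells.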

U2OS = assay: Multiplex assay against U2OS; assay type: toxicity, cell-based; settings: human, number of replicates 2; procedure, shortened: as §1
[1] = 24 h, 1 µM, compound concentration 1 uM
[2] = 24 h, 10 µM, compound concentration 10 uM
[3] = 48 h, 1 µM, compound concentration 1 uM
[4] = 48 h, 10 µM, compound concentration 10 uM
[5] = 12 h, 1 µM, compound concentration 1 uM
[6] = 12 h, 10 µM, compound concentration 10 uM

For `CCC(=O)O[C@@H](OP(=O)(CCCCc1ccccc1)CC(=O)N1C[C@H](C2CCCCC2)C[C@H]1C(=O)[O-])C(C)C.[Na+]` (stereo partly specified), the “Population Hoechst High Intensity Objects (%)” value (Fibroblast; [1]) was 0%, the “Population Membrane Permeable-Phenotype (%)” value (Fibroblast; [1]) was 3% and 6% and the “Population Mitochondria Different-Phenotype (%)” value (Fibroblast; [1]) was 0% and 2%. For the same compound, the “Population Mitotic Cells (%)” value (Fibroblast; [1]) was 50% and 54%, the “Population Normal (%)” value (Fibroblast; [1]) was 100% and the “Population Pyknosed Nuclei (%)” value (Fibroblast; [1]) was 20%. For the same compound, the “Population Tubulin-Different-Phenotype (%)” value (Fibroblast; [1]) was 9% and 10%, the “Total Cell Count” value (Fibroblast; [1]) was 178 and 215 and the “Population Apoptotic (%)” value (Fibroblast; [2]) was 41% and 50%. For the same compound, the “Population Fragmented Nuclei (%)” value (Fibroblast; [2]) was 8% and 14%, the “Population Healthy Nuclei (%)” value (Fibroblast; [2]) was 76% and 74% and the “Population Hoechst High Intensity Objects (%)” value (Fibroblast; [2]) was 0%. For the same compound, the “Population Membrane Permeable-Phenotype (%)” value (Fibroblast; [2]) was 5% and 1%, the “Population Mitochondria Different-Phenotype (%)” value (Fibroblast; [2]) was 0% and the “Population Mitotic Cells (%)” value (Fibroblast; [2]) was 58% and 50%. For the same compound, the “Population Normal (%)” value (Fibroblast; [2]) was 99% and 100%, the “Population Pyknosed Nuclei (%)” value (Fibroblast; [2]) was 15% and 11% and the “Population Tubulin-Different-Phenotype (%)” value (Fibroblast; [2]) was 11% and 3%. For the same compound, the “Total Cell Count” value (Fibroblast; [2]) was 223 and 221, the “Population Apoptotic (%)” value (Fibroblast; [3]) was 68% and 61% and the “Population Fragmented Nuclei (%)” value (Fibroblast; [3]) was 11% and 15%. For the same compound, the “Population Healthy Nuclei (%)” value (Fibroblast; [3]) was 67% and 68%, the “Population Hoechst High Intensity Objects (%)” value (Fibroblast; [3]) was 0% and the “Population Membrane Permeable-Phenotype (%)” value (Fibroblast; [3]) was 5% and 11%. The “Population Mitochondria Different-Phenotype (%)” value (Fibroblast; [3]) was 0% and 1%, the “Population Mitotic Cells (%)” value (Fibroblast; [3]) was 31% and 38% and the “Population Normal (%)” value (Fibroblast; [3]) was 100%. The “Population Pyknosed Nuclei (%)” value (Fibroblast; [3]) was 20% and 16%, the “Population Tubulin-Different-Phenotype (%)” value (Fibroblast; [3]) was 8% and the “Total Cell Count” value (Fibroblast; [3]) was 183 and 213. For the same compound, the “Population Apoptotic (%)” value (Fibroblast; [4]) was 45% and 48%, the “Population Fragmented Nuclei (%)” value (Fibroblast; [4]) was 9% and 16% and the “Population Healthy Nuclei (%)” value (Fibroblast; [4]) was 75% and 72%. The “Population Hoechst High Intensity Objects (%)” value (Fibroblast; [4]) was 0%, the “Population Membrane Permeable-Phenotype (%)” value (Fibroblast; [4]) was 4% and 1% and the “Population Mitochondria Different-Phenotype (%)” value (Fibroblast; [4]) was 0%. The “Population Mitotic Cells (%)” value (Fibroblast; [4]) was 54% and 52%, the “Population Normal (%)” value (Fibroblast; [4]) was 99% and 100% and the “Population Pyknosed Nuclei (%)” value (Fibroblast; [4]) was 14% and 10%. For the same compound, the “Population Tubulin-Different-Phenotype (%)” value (Fibroblast; [4]) was 6% and 1%, the “Total Cell Count” value (Fibroblast; [4]) was 222 and 228 and the “Population Apoptotic (%)” value (U2OS; [5]) was 33% and 87%. The “Population Healthy Nuclei (%)” value (U2OS; [5]) was 60% and 83%, the “Population Hoechst High Intensity Objects (%)” value (U2OS; [5]) was 0% and the “Population Membrane Permeable-Phenotype (%)” value (U2OS; [5]) was 0% and 1%. The “Population Mitochondria Different-Phenotype (%)” value (U2OS; [5]) was 0%, the “Population Normal (%)” value (U2OS; [5]) was 100% and the “Population Pyknosed Nuclei (%)” value (U2OS; [5]) was 6% and 12%. The “Population Tubulin-Different-Phenotype (%)” value (U2OS; [5]) was 80% and 82%, the “Population Apoptotic (%)” value (U2OS; [6]) was 100% and 40% and the “Population Healthy Nuclei (%)” value (U2OS; [6]) was 53% and 87%. The “Population Hoechst High Intensity Objects (%)” value (U2OS; [6]) was 0%, the “Population Membrane Permeable-Phenotype (%)” value (U2OS; [6]) was 7% and 0% and the “Population Mitochondria Different-Phenotype (%)” value (U2OS; [6]) was 7% and 0%. For the same compound, the “Population Normal (%)” value (U2OS; [6]) was 100%, the “Population Pyknosed Nuclei (%)” value (U2OS; [6]) was 7% and the “Population Tubulin-Different-Phenotype (%)” value (U2OS; [6]) was 78% and 80%. For the same compound, the “Population Apoptotic (%)” value (U2OS; [1]) was 40% and 80%, the “Population Healthy Nuclei (%)” value (U2OS; [1]) was 61% and 87% and the “Population Hoechst High Intensity Objects (%)” value (U2OS; [1]) was 0%. For the same compound, the “Population Membrane Permeable-Phenotype (%)” value (U2OS; [1]) was 0%, the “Population Mitochondria Different-Phenotype (%)” value (U2OS; [1]) was 0% and the “Population Normal (%)” value (U2OS; [1]) was 100% and 99%. The “Population Pyknosed Nuclei (%)” value (U2OS; [1]) was 8%, the “Population Tubulin-Different-Phenotype (%)” value (U2OS; [1]) was 80% and 86% and the “Population Apoptotic (%)” value (U2OS; [2]) was 80% and 41%. For the same compound, the “Population Fragmented Nuclei (%)” value (U2OS; [2]) was 4%, the “Population Healthy Nuclei (%)” value (U2OS; [2]) was 71% and 87% and the “Population Hoechst High Intensity Objects (%)” value (U2OS; [2]) was 0%. For the same compound, the “Population Membrane Permeable-Phenotype (%)” value (U2OS; [2]) was 6% and 1%, the “Population Mitochondria Different-Phenotype (%)” value (U2OS; [2]) was 0% and the “Population Mitotic Cells (%)” value (U2OS; [2]) was 20% and 58%. For the same compound, the “Population Normal (%)” value (U2OS; [2]) was 100% and 99%, the “Population Pyknosed Nuclei (%)” value (U2OS; [2]) was 23% and 8% and the “Population Tubulin-Different-Phenotype (%)” value (U2OS; [2]) was 80% and 83%. For the same compound, the “Population Apoptotic (%)” value (U2OS; [3]) was 50% and 84%, the “Population Healthy Nuclei (%)” value (U2OS; [3]) was 72% and 90% and the “Population Hoechst High Intensity Objects (%)” value (U2OS; [3]) was 0%. The “Population Membrane Permeable-Phenotype (%)” value (U2OS; [3]) was 0% and 1%, the “Population Mitochondria Different-Phenotype (%)” value (U2OS; [3]) was 0% and the “Population Normal (%)” value (U2OS; [3]) was 100% and 99%. The “Population Pyknosed Nuclei (%)” value (U2OS; [3]) was 10% and 6%, the “Population Tubulin-Different-Phenotype (%)” value (U2OS; [3]) was 87% and 85% and the “Population Apoptotic (%)” value (U2OS; [4]) was 75% and 46%. The “Population Healthy Nuclei (%)” value (U2OS; [4]) was 64% and 92%, the “Population Hoechst High Intensity Objects (%)” value (U2OS; [4]) was 0% and the “Population Membrane Permeable-Phenotype (%)” value (U2OS; [4]) was 4% and 0%. The “Population Mitochondria Different-Phenotype (%)” value (U2OS; [4]) was 0%, the “Population Mitotic Cells (%)” value (U2OS; [4]) was 25% and 53% and the “Population Normal (%)” value (U2OS; [4]) was 100%. For the same compound, the “Population Tubulin-Different-Phenotype (%)” value (U2OS; [4]) was 70% and 85%.
